Assay results from paper PMC6357779 (Journal of biomolecular screening, 2013).
Where a SMILES comes first, the peptide text is derived from it. The star is where a group is joined. Cbz = O=C(OCc1ccccc1)*

How the values were obtained:
[1] = system: estrogen receptor (ERE-tk-luc reporter) in MCF-7 cells; assay: ERE-tk-luc luciferase transactivation assay in MCF-7 cells; type: cell-based, human; settings: MCF-7, 10 μM compound, 24 h, RLU normalized to no compound added
[2] = system: estradiol-mediated transactivation (ERE-tk-luc) in MCF-7 cells; assay: Estradiol competition transactivation luciferase reporter assay in MCF-7 cells; type: cell-based, human
Method in brief: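 MCF-7 cells moved to phenol red–free DMEM with 10% charcoal-stripped FBS for 24 h, then plated at 100,000 cells/well (96-well). Next day each well was transfected with 200 ng ERE-tk-luc plasmid using Lipofectamine LTX. Cells then received 100 nM estradiol alone, test compound alone (100 nM), or estradiol plus 100 nM, 1 μM or 10 μM test compound. Bright-Glo luminescence was read, and RLU normalized to no-compound wells. Triplicates, three biological replicates.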

[3] = target: GFP-GRER chimera (N-terminus of the glucocorticoid receptor fused to the human ERα ligand binding domain) (Homo sapiens, UniProt P03372); assay: GFP-GRER nuclear translocation high-content imaging assay in 6020 cells; type: cell-based
[4] = MCF-7, 100 nM estradiol + 10 μM compound

GFP-GRER chimera (N-terminus of the glucocorticoid receptor fused to the human ERα ligand binding domain), sequence (P03372 302-595, change not shown): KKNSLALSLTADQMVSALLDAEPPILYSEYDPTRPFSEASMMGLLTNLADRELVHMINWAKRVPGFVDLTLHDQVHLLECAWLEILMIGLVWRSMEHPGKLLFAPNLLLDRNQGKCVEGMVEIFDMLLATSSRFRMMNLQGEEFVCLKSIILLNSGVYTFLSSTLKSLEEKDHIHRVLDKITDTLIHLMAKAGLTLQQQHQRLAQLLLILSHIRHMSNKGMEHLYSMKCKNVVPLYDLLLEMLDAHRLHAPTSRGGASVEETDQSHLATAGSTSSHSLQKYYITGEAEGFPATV
GFP-GRER chimera (N-terminus of the glucocorticoid receptor fused to the human ERα ligand binding domain), sequence (P06536 1-565, change not shown, further chain): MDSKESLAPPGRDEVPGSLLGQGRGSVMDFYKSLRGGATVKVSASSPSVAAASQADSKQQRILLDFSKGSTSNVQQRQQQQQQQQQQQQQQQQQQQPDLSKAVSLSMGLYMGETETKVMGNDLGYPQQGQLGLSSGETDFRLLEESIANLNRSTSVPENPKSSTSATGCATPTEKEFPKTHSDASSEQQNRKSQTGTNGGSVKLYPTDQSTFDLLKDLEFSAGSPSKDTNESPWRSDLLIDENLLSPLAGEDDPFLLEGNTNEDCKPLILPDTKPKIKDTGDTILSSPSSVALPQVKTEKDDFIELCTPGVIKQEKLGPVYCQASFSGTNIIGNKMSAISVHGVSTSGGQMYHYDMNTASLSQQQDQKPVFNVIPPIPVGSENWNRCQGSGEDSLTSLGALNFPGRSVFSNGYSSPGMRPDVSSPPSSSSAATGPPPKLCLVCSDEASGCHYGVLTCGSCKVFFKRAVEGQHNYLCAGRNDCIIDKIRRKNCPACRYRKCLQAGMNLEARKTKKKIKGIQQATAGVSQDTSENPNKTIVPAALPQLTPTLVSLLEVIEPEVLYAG

Row | Compound | fold transactivation induction (transactivation potential) [1] | also measured
1 | tetrocarcin A [NSC 333856] | 1.34 | 
2 | CC/C(=C(\c1ccccc1)c1ccc(OCCN(C)C)cc1)c1ccccc1 [tamoxifen] |  | decrease in estradiol-mediated transactivation [2, 4]: 51%
3 | CC#C[C@]1(O)CC[C@H]2[C@@H]3CCC4=CC(=O)CCC4=C3[C@@H](c3ccc(N(C)C)cc3)C[C@@]21C [RU486] | 0.4 | 
4 | C[C@]12CC[C@@H]3c4ccc(O)cc4C[C@@H](CCCCCCCCC[S+]([O-])CCCC(F)(F)C(F)(F)F)[C@H]3[C@@H]1CC[C@@H]2O (stereo partly drawn) [ICI 182,780] | 0.24 | 
5 | CC(C)C[C@@H](C=O)NC(=O)[C@H](CC(C)C)NC(=O)[C@H](CC(C)C)NC(=O)OCc1ccccc1 [MG132] (Cbz-Leu-Leu-Leu-aldehyde) | 0.61 | EC50 [3]: 192 nM
6 | O=C(c1ccc(OCCN2CCCCC2)cc1)c1c(-c2ccc(O)cc2)sc2cc(O)ccc12 [raloxifene] | 0.89 | 
7 | CC(C)C[C@H](NC(=O)[C@H](Cc1ccccc1)NC(=O)c1cnccn1)B(O)O [bortezomib] | 0.78 | EC50 [3]: 37 nM; decrease in estradiol-mediated transactivation ([2]; MCF-7, 100 nM estradiol + 100 nM compound): 60%; decrease in estradiol-mediated transactivation ([2]; MCF-7, 100 nM estradiol + 1 μM compound): 54%; decrease in estradiol-mediated transactivation [2, 4]: 29%
